Laboratory results from ChEMBL document CHEMBL1132155, “Endothelin antagonists: substituted mesitylcarboxamides with high potency and selectivity for ET(A) receptors” (J Med Chem, 1999).
In brackets after ≈: the same amount, converted by molar mass.

Key:
[1] = Compound was evaluated for the aqueous solubility (AS) in mg/mL (Measured in 0.2 M phosphate buffer of pH 7.4); format: physicochemical; settings: read-out: AS
How it was run: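 Solubility measured in 0.2 M phosphate buffer, pH 7.4. Where a preformed sodium salt was used, it was measured in saline (9 mg/mL).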

[2] = Compound was evaluated for the biological half-life when administered orally in Acute Pulmonary Hypertension Rat Model; format: ADME, organism-based; settings: in vivo, po
How it was run: (§1)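 Adult Harlan Sprague–Dawley rats received 50 mg/kg by gavage in 0.5% high-viscosity carboxymethyl cellulose (5 mL/kg). Serial 200 μL tail-vein blood samples were taken at selected times into heparin-coated tubes. Red cells were removed by centrifugation and plasma stored at −80 °C. Plasma proteins were precipitated with acetonitrile before HPLC analysis; serum half-life was derived from these samples.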

[3] = target: T1, Endothelin-1 receptor (Homo sapiens) (UniProt P25101); assay: Competitive binding to Endothelin A receptor by displacement of [125I]ET1 (Relative IC50 was calculated as IC50 of compound/IC50 of TBC11251)
T1 sequence (whole entry): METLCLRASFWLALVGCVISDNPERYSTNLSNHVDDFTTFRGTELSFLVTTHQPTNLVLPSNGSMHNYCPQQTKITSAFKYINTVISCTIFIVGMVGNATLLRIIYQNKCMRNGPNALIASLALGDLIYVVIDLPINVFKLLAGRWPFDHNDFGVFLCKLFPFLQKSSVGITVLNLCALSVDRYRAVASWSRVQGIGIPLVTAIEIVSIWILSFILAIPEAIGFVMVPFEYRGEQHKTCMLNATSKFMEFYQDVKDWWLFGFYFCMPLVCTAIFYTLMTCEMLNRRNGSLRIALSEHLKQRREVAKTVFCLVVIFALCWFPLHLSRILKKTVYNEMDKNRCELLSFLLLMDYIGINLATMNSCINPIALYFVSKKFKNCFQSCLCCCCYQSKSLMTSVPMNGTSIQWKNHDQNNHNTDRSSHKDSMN

[4] = target: Endothelin receptor, ET-A/ET-B (Homo sapiens) (UniProt P24530+P25101); assay: Compound was evaluated for the selectivity of ET-A receptors (ET-B IC50/ ET-A IC50); format: protein assay
Rattus norvegicus [5] = assay: Compound was evaluated for the effective oral dose in Acute Pulmonary Hypertension Rat Model after administering 2 hours prior to experiment; format: functional
How it was run: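 Rat model of acute hypoxia-induced pulmonary hypertension. Compound given orally 2 h before hypoxia. Reported value is the lowest tested dose giving 90–100% inhibition of mean pulmonary arterial pressure; mean systemic arterial pressure and heart rate were also monitored. Some entries give % inhibition at 5 mg/kg.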

Rattus norvegicus [6] = assay: Compound was evaluated for the biological half-life when administered orally in Acute Pulmonary Hypertension Rat Model; NM=Not measurable (T1/2 h); format: ADME, organism-based; settings: in vivo, po; how it was run: as §1

Chain of Endothelin receptor, ET-A/ET-B (Homo sapiens) (P24530 whole entry, looked up, one chain of several): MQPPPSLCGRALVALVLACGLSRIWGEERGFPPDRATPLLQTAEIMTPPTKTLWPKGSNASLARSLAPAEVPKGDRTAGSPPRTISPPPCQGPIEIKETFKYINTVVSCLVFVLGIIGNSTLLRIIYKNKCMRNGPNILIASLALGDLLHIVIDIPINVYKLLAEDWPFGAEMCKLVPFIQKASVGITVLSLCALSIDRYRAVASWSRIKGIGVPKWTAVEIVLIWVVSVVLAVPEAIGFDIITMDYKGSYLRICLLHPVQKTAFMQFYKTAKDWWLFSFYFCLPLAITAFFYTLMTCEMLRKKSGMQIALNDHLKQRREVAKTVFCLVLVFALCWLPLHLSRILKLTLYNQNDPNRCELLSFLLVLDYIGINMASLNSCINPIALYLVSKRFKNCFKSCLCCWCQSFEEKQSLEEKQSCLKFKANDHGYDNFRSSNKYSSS

| SMILES | solubility [1] [mg/mL] | half-life [2] [h] | Relative ET-A IC50 [3] | Selectivity [4] | T1/2 (Rattus norvegicus [6]) | Effective dose (Rattus norvegicus [5]) [mg/kg] |
| --- | --- | --- | --- | --- | --- | --- |
| Cc1cc(C)c(NC(=O)c2sccc2S(=O)(=O)Nc2onc(C)c2Cl)c(C)c1CN(C)C |  |  | 0.88 |  |  |  |
| CC(=O)OCc1c(C)cc(C)c(NC(=O)c2sccc2S(=O)(=O)Nc2onc(C)c2C)c1C |  |  | 0.06 | 160000 |  |  |
| Cc1cc(C)c(NC(=O)c2sccc2S(=O)(=O)Nc2onc(C)c2C)c(C)c1CO |  |  | 0.07 | 30400 |  |  |
| Cc1cc(C)c(C(=O)O)c(C)c1NC(=O)c1sccc1S(=O)(=O)Nc1onc(C)c1Cl |  |  | 0.79 |  |  |  |
| Cc1cc(C)c(CNC(=O)c2sccc2S(=O)(=O)Nc2onc(C)c2Cl)c(C)c1CC#N |  |  | 56.4 | 95 |  |  |
| Cc1cc2c(cc1C(CC(=O)O)C(=O)c1sccc1S(=O)(=O)Nc1onc(C)c1Cl)OCO2 (stereo not drawn) |  |  | 5.36 |  |  |  |
| Cc1cc(C)c(NC(=O)c2sccc2S(=O)(=O)Nc2noc(C)c2Cl)c(C)c1CO |  |  | 0.06 | 3500 |  |  |
| COc1c(C)cc(C)c(CC(=O)c2sccc2S(=O)(=O)Nc2onc(C)c2Cl)c1C |  | 3.86 | 0.13 | 7640 |  |  |
| Cc1cc(C)c(NC(=O)c2sccc2S(=O)(=O)Nc2onc(C)c2Cl)c(C)c1CC#N | < 10 | 2.3 | 0.08 | 32900 |  | 5 |
| Cc1cc(C)c(OC(N)=O)c(C)c1NC(=O)c1sccc1S(=O)(=O)Nc1onc(C)c1Cl |  |  | 0.34 | 6700 | Not Active |  |
| COC(=O)Oc1c(C)cc(C)c(NC(=O)c2sccc2S(=O)(=O)Nc2onc(C)c2Cl)c1C |  |  | 0.05 | 22200 | Not Active |  |
| COC(=O)c1c(C)cc(C)c(NC(=O)c2sccc2S(=O)(=O)Nc2onc(C)c2Cl)c1C |  |  | 0.21 | 41900 |  |  |
| CC(=O)Oc1c(C)cc(C)c(NC(=O)c2sccc2S(=O)(=O)Nc2onc(C)c2Cl)c1C |  |  | 0.11 | 6970 |  |  |
| Cc1cc(C)c(CC(=O)c2sccc2S(=O)(=O)Nc2onc(C)c2Cl)c(C)c1O |  | 3.9 | 0.08 | 10800 |  |  |
| Cc1cc(C)c(OS(=O)(=O)N(C)C)c(C)c1NC(=O)c1sccc1S(=O)(=O)Nc1onc(C)c1Cl |  |  | 2.3 | 1630 |  |  |
| Cc1cc(C)c(NC(=O)c2sccc2S(=O)(=O)Nc2noc(C)c2Cl)c(C)c1CC#N | 70 (≈ 146 mM) | 3.1 | 0.06 | 8550 |  |  |
| CCOC(=O)N(C(=O)c1sccc1S(=O)(=O)Nc1onc(C)c1Cl)c1c(C)cc(C)c(O)c1C |  |  | 5.56 | 1530 |  |  |
| CC(=O)OCc1c(C)cc(C)c(NC(=O)c2sccc2S(=O)(=O)Nc2onc(C)c2Cl)c1C |  | 0.5 | 0.06 | 850000 |  | 5 |
| Cc1cc(C)c(OCC2CC2)c(C)c1NC(=O)c1sccc1S(=O)(=O)Nc1onc(C)c1Cl |  |  | 0.07 | 59400 |  |  |

Second part, led by results:

| solubility [1] [mg/mL] | half-life [2] [h] | Relative ET-A IC50 [3] | Selectivity [4] | T1/2 (Rattus norvegicus [6]) | SMILES | Effective dose (Rattus norvegicus [5]) [mg/kg] |
| --- | --- | --- | --- | --- | --- | --- |
| 43 (≈ 83.8 mM) | < 1 | 0.01 | 29200 |  | COc1cc(C#N)c(NC(=O)c2sccc2S(=O)(=O)Nc2onc(C)c2Cl)c(OC)c1OC |  |
|  |  | 3110 | 3 |  | Cc1noc(NS(=O)(=O)c2ccsc2C(=O)Nc2c(C)c(CC#N)c(C)c(CC#N)c2C)c1Cl |  |
|  |  | 5.63 |  |  | Cc1cc2c(cc1C(C)C(=O)c1sccc1S(=O)(=O)Nc1onc(C)c1Cl)OCO2 (stereo not drawn) |  |
|  |  | 0.16 | 36200 |  | COC(=O)c1cc(C)cc(C)c1NC(=O)c1sccc1S(=O)(=O)Nc1onc(C)c1Cl |  |
|  |  | 0.15 |  |  | Cc1cc(C)c(N2CCCC2)c(C)c1NC(=O)c1sccc1S(=O)(=O)Nc1onc(C)c1Cl |  |
| 83 (≈ 182 mM) | 7.3 | 0.11 | 10900 |  | Cc1cc(C)c(NC(=O)c2sccc2S(=O)(=O)Nc2onc(C)c2Cl)c(C)c1O | 5 |
| < 10 | 1.8 | 0.06 | 56400 |  | COc1c(C)cc(C)c(NC(=O)c2sccc2S(=O)(=O)Nc2onc(C)c2Cl)c1C |  |
| 65 (≈ 138 mM) | 1.4 | 0.04 | 111000 |  | Cc1cc(C)c(NC(=O)c2sccc2S(=O)(=O)Nc2onc(C)c2Cl)c(C)c1CO | 15 |
|  |  | 0.5 |  |  | COCCOCCOCC(=O)Oc1c(C)cc(C)c(NC(=O)c2sccc2S(=O)(=O)Nc2onc(C)c2Cl)c1C |  |
|  |  | 0.09 | 22600 |  | Cc1cc(C)c(OC(=S)N(C)C)c(C)c1NC(=O)c1sccc1S(=O)(=O)Nc1onc(C)c1Cl |  |
|  |  | 38.4 | 59 |  | Cc1cc2c(cc1C(CCBr)C(=O)c1sccc1S(=O)(=O)Nc1onc(C)c1Cl)OCO2 (stereo not drawn) |  |
|  |  | 0.03 | 38400 |  | CC(=O)OCc1c(C)cc(C)c(NC(=O)c2sccc2S(=O)(=O)Nc2noc(C)c2Cl)c1C |  |
|  |  | 0.21 | 16200 |  | Cc1cc(C)c(NC(=O)c2sccc2S(=O)(=O)Nc2onc(C)c2Cl)c(C)c1COC(=S)N(C)C |  |
|  |  | 0.25 | 9160 |  | Cc1nc(C)c(NC(=O)c2sccc2S(=O)(=O)Nc2onc(C)c2Cl)c(C)n1 |  |
| < 10 | 1.8 | 0.1 | 14600 |  | Cc1cc(C)c(NC(=O)c2sccc2S(=O)(=O)Nc2onc(C)c2C)c(C)c1CC#N |  |
| < 10 | 2.1 | 0.11 | 41700 |  | Cc1cc(C)c(NS(C)(=O)=O)c(C)c1NC(=O)c1sccc1S(=O)(=O)Nc1onc(C)c1Cl |  |
| 37 (≈ 79.6 mM) | 1.8 | 0.1 | 37700 |  | Cc1cc(C)c(NC(=O)c2sccc2S(=O)(=O)Nc2onc(C)c2Cl)c(C)c1C#N |  |
|  |  | 1.97 | 1080 |  | Cc1noc(NS(=O)(=O)c2ccsc2C(=O)Nc2c(C)c(C)c(C)c(C)c2C)c1Cl |  |
| < 10 | 4.1 | 1 | 3210 |  | Cc1cc2c(cc1CC(=O)c1sccc1S(=O)(=O)Nc1onc(C)c1Cl)OCO2 [SITAXENTAN] | 5 |
| 23 (≈ 52.3 mM) | 2.5 | 0.1 | 7050 |  | Cc1cc(C)c(NC(=O)c2sccc2S(=O)(=O)Nc2onc(C)c2Cl)c(C)c1 |  |
|  |  | 0.07 | 114000 |  | COC(=O)Cc1c(C)cc(C)c(NC(=O)c2sccc2S(=O)(=O)Nc2onc(C)c2Cl)c1C |  |
|  |  | 0.12 | 59900 |  | Cc1cc(C)c(NC(=O)c2sccc2S(=O)(=O)Nc2onc(C)c2Cl)c(C)c1CC(=O)O |  |
|  |  | 0.24 | 9390 |  | Cc1cc(C)c(CC(=O)c2sccc2S(=O)(=O)Nc2onc(C)c2Cl)c(C)c1 |  |
|  |  | 1.15e+06 | 0.004 |  | Cc1cc(C)c(CNC(=O)c2sccc2S(=O)(=O)Nc2onc(C)c2Cl)c(C)c1 |  |
| 50 (≈ 104 mM) | 1 | 0.07 | 36600 |  | Cc1cc(C)c(N(C)C)c(C)c1NC(=O)c1sccc1S(=O)(=O)Nc1onc(C)c1Cl |  |
|  |  | 0.05 | 23000 |  | Cc1cc(C)c(OCC(=O)O)c(C)c1NC(=O)c1sccc1S(=O)(=O)Nc1onc(C)c1Cl |  |
| 30 (≈ 57.8 mM) | 1.5 | 0.06 | 27800 |  | Cc1cc(C)c(S(N)(=O)=O)c(C)c1NC(=O)c1sccc1S(=O)(=O)Nc1onc(C)c1Cl | 5 |
